Experiment [1] concerns the target T1, Sodium-dependent dopamine transporter (Homo sapiens, UniProt Q01959). The experiment can be described thus: Enhancing of [3H]WIN35,428 binding to recombinant human DAT expressed in HEK293 cell membranes at 10 uM pre-incubated for 10 mins before radioligand addition and measured 90 mins after radioligand addition by micro beta scintillation counting analysis relative to control.

Experiment [2] concerns the target T1, Sodium-dependent dopamine transporter. The experiment can be described thus: Inhibition of [3H]WIN35,428 binding to recombinant human DAT expressed in HEK293 cell membranes at 10 uM pre-incubated for 10 mins before radioligand addition and measured 90 mins after radioligand addition by micro beta scintillation counting analysis relative to control.
Experiment [3] concerns the target T2, Adenosine receptor A3 (Homo sapiens, UniProt P0DMS8).
T2 sequence (P0DMS8 whole entry): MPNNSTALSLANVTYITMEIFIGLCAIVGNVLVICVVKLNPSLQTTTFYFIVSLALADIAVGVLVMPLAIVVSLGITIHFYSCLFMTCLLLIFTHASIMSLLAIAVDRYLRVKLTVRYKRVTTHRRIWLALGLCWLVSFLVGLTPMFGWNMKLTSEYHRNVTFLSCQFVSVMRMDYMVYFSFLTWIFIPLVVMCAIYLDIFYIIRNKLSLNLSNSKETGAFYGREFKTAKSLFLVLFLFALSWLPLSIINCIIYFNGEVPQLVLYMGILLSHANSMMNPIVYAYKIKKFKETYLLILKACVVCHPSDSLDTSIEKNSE
The experiment can be described thus: Displacement of [125I]N6-(4-amino-3-iodobenzyl)adenosine-5'-N-methyluronamide from human A3AR expressed in HEK293T cells pre-incubated for 10 mins before radioligand addition and measured 90 mins after radioligand addition by micro beta scintillation counting analysis relative to control. Format: cell-based, HEK-293T.

Experiment [4] concerns the target T3, Adenosine receptor A3 (Mus musculus) (UniProt Q61618).
T3 sequence (whole entry): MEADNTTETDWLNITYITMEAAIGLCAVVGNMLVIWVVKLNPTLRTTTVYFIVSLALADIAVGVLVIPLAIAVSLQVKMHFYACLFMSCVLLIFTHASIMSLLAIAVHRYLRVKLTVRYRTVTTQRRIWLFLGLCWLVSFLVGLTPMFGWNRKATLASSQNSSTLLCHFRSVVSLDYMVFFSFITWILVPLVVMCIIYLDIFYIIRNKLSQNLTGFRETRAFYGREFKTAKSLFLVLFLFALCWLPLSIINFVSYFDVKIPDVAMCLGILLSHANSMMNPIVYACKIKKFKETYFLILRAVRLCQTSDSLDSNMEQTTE
The experiment can be described thus: Displacement of [125I]N6-(4-amino-3-iodobenzyl)adenosine-5'-N-methyluronamide from mouse A3AR expressed in HEK293T cells at 10 uM pre-incubated for 10 mins before radioligand addition and measured 90 mins after radioligand addition by micro beta scintillation counting analysis relative to control. It is filed as cell-based.

Experiment [5] concerns the target T4, 5-hydroxytryptamine receptor 2C (Homo sapiens, UniProt P28335).
T4 sequence (P28335 whole entry): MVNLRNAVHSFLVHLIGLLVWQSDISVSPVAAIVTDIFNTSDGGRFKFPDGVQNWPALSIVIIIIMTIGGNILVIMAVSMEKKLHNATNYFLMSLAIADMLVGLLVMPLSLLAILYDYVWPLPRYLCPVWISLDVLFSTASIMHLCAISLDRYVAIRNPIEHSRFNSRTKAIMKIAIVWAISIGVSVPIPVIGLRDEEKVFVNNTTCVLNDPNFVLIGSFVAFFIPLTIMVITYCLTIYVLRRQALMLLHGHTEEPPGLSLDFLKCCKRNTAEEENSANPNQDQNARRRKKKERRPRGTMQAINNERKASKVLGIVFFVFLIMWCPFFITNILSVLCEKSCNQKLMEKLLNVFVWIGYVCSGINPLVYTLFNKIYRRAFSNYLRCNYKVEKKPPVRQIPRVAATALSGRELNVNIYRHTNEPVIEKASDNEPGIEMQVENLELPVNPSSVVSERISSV
Nature of the experiment: Displacement of [3H]Mesulergine from human 5-HT2C receptor.

Experiment [6] addresses Muscarinic acetylcholine receptor M5 (Homo sapiens, UniProt P08912). The experiment can be described thus: Displacement of [3H]QNB from human muscarinic M5 receptor.
The target of experiment [7] is Sigma non-opioid intracellular receptor 1 (Rattus norvegicus, UniProt Q9R0C9). Nature of the experiment: Displacement of [3H]Pentazocine from rat sigma 1 receptor.
Sigma non-opioid intracellular receptor 1, sequence (Q9R0C9 whole entry): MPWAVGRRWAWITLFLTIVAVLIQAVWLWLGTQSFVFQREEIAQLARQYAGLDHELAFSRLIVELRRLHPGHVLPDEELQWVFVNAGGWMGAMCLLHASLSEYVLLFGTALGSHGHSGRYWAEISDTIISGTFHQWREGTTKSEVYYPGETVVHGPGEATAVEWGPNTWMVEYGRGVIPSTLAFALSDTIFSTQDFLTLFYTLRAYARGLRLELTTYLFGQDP
Experiment [8] deals with Sigma intracellular receptor 2 (Rattus norvegicus, UniProt Q5U3Y7). The experiment can be described thus: Displacement of [3H]DTG from rat sigma 2 receptor.
Sigma intracellular receptor 2, sequence (Q5U3Y7 whole entry): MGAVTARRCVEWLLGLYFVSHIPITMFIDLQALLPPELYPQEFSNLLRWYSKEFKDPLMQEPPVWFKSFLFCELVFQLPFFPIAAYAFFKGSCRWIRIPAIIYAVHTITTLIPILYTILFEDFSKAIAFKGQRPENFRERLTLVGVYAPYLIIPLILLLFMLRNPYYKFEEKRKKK
The target of experiment [9] is Adenosine receptor A3 (Homo sapiens) (UniProt P0DMS8). The experiment can be described thus: Agonist activity at human A3AR assessed as inhibition of cAMP formation at 10 uM relative to adenosine-5'-Nethyluronamide.
Experiment [10] addresses T1, Sodium-dependent dopamine transporter. The experiment can be described thus: Enhancing of [125I]RTI-55 binding to recombinant human DAT expressed in HEK293 cell membranes preincubated for 10 mins followed by radioligand addition measured after 90 mins by micro beta scintillation counting analysis. Set-up: concentration or dose not given beside the values. The procedure, abridged:
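Membranes of HEK-293 cells stably expressing hDAT, hNET or hSERT. […] Compound preincubated 10 min at room temperature, then [125I]23 (40-80 pM final) or [3H]26 (1-3 nM for DAT and NET, 10-13 nM for SERT) added. Incubated 90 min at room temperature in the dark, then filtered. EC50 or Ki; mean ± SEM.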

The target in experiment [11] is Sodium-dependent noradrenaline transporter (Homo sapiens, UniProt P23975). The experiment can be described thus: Enhancing of [125I]RTI-55 binding to recombinant human NET expressed in HEK293 cell membranes preincubated for 10 mins followed by radioligand addition measured after 90 mins by micro beta scintillation counting analysis. Set-up: concentration or dose not given beside the values.
Sodium-dependent noradrenaline transporter, sequence (P23975 whole entry): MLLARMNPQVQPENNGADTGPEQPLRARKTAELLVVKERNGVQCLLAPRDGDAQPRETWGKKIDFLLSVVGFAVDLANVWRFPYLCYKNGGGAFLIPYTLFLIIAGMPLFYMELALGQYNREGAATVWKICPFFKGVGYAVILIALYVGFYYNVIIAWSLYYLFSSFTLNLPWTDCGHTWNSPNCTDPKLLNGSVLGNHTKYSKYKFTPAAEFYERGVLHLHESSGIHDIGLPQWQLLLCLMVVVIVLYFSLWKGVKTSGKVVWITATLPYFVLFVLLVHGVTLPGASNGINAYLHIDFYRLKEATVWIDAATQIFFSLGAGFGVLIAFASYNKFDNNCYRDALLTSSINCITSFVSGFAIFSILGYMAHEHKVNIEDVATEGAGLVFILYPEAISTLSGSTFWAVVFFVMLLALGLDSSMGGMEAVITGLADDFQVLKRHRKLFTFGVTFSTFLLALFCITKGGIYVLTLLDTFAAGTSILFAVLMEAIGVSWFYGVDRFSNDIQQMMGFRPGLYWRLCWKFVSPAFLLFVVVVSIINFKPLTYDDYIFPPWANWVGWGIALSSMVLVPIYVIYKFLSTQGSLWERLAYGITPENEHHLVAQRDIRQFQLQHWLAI

The target in experiment [12] is T1, Sodium-dependent dopamine transporter. Nature of the experiment: Inhibition of recombinant human DAT expressed in HEK293 cell […] as reduction in [3H]-DA uptake incubated for 22 mins by micro beta scintillation counting analysis.
Experiment [13] has as its target Beta-3 adrenergic receptor (Homo sapiens, UniProt P13945). The experiment can be described thus: Displacement of [3H]CGP12177 from human adrenergic beta3 receptor.
The target in experiment [14] is T1, Sodium-dependent dopamine transporter. The experiment can be described thus: Enhancing of [3H]WIN35,428 binding to recombinant human DAT expressed in HEK293 cell membranes pre-incubated for 10 mins before radioligand addition and measured 90 mins after radioligand addition by micro beta scintillation counting analysis relative to control.
Experiment [15] deals with Sodium-dependent serotonin transporter (Homo sapiens, UniProt P31645). The experiment can be described thus: Inhibition of [125I]RTI-55 binding to recombinant human SERT expressed in HEK293 cell membranes preincubated for 10 mins followed by radioligand addition measured after 90 mins by micro beta scintillation counting analysis.
Sodium-dependent serotonin transporter, sequence (P31645 whole entry): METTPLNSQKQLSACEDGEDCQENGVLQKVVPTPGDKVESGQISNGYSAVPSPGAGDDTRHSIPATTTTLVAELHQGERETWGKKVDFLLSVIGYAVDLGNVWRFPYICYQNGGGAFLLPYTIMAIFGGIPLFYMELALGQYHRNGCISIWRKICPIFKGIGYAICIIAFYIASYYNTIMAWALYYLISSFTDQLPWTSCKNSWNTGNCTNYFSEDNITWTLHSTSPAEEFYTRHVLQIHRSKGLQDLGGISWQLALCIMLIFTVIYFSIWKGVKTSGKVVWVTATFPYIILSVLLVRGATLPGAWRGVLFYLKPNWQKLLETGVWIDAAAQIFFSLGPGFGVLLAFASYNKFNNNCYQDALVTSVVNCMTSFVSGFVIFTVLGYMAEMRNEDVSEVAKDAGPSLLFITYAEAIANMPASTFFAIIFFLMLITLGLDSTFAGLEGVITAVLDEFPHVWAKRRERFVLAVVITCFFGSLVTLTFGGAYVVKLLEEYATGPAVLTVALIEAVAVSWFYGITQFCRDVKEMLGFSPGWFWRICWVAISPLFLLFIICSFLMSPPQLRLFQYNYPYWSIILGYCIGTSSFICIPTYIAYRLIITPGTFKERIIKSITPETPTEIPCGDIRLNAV

Structures are written as SMILES. Calls of active or inactive are those of the source. No cut-off for these calls is given here.

T1 sequence (Q01959 whole entry): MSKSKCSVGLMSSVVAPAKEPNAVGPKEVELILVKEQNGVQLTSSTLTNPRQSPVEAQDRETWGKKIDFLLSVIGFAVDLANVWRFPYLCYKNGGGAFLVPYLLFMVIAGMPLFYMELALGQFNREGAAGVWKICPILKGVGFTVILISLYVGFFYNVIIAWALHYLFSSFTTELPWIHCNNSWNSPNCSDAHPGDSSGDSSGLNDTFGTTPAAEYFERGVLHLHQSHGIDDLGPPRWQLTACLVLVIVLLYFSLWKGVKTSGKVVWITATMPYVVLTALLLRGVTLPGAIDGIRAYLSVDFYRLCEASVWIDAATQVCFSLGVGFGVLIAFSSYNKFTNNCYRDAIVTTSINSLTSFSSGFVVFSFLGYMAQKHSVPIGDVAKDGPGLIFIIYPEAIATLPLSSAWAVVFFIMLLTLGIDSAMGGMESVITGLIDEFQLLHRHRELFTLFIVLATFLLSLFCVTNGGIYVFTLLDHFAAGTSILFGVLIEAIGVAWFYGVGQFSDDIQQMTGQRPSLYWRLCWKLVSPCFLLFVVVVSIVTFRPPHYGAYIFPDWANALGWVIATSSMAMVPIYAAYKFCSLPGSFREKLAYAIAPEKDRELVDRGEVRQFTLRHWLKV
Muscarinic acetylcholine receptor M5, sequence (P08912 whole entry): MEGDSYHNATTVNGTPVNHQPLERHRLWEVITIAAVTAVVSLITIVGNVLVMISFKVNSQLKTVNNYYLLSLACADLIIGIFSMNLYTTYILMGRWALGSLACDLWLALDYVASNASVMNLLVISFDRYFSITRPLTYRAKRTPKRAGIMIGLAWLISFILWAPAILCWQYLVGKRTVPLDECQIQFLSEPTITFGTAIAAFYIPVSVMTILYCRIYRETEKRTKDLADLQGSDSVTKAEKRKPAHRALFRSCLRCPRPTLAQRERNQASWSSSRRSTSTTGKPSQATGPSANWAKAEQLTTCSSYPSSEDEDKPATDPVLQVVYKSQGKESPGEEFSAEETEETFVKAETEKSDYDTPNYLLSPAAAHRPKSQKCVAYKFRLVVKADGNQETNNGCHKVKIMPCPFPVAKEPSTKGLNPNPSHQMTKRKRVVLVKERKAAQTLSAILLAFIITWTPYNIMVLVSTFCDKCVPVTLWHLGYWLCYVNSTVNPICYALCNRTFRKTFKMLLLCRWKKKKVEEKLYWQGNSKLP
Beta-3 adrenergic receptor, sequence (P13945 whole entry): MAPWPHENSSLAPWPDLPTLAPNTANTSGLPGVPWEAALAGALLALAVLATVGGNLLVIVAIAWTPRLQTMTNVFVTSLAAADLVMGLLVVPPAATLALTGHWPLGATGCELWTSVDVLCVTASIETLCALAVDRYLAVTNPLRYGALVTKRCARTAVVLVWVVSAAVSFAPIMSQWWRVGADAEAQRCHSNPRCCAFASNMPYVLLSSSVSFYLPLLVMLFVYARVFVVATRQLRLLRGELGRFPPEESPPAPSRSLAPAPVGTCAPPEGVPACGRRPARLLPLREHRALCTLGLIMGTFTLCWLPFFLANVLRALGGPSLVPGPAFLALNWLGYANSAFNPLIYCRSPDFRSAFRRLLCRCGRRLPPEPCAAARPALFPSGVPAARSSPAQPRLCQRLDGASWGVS

`CCOC(=O)[C@@]12C[C@@H]1[C@@H](n1cnc3c(NC)nc(C#Cc4ccc(Cl)s4)cc31)[C@H](O)[C@@H]2O`: the Activity in experiment [1] is 354%. The inhibition result in experiment [2] is “inactive”. For the same compound, the Ki is 0.169 µM in experiment [3]; 0.395 µM in experiment [5]; 3.8 µM in experiment [6]; 1.04 µM in experiment [7]; 1.9 µM in [8]. In [4], this compound returned an inhibition of 18%. Also, in experiment [9], the Efficacy amounted to 3.6%.

In the case of `CCCNc1nc(C#Cc2ccc(Cl)s2)nc2c1ncn2[C@H]1[C@H](O)[C@H](O)[C@]2(C(=O)NC)C[C@H]12`, the Activity in experiment [10] is 268%; in experiment [11], 159%. Further, the EC50 in [10] (read-out: EC50) was 1.12 µM; in experiment [11] (read-out: EC50), 0.9 µM; in experiment [14], over 1 µM. The IC50 in [12] was over 8.7 µM. The compound further had a Ki in [13] of 1.44 µM.

Consider `CNc1nc(C#Cc2ccc(Cl)s2)nc2c1ncn2[C@H]1[C@H](O)[C@H](O)[C@]2(C(=O)OCc3ccccc3)C[C@H]12`, for which the outcome in experiment [1] was inactive. Also, the results for the Ki in [3] and in experiment [15] were 0.00731 µM and 5.6 µM, respectively. The same compound showed an inhibition in experiment [4] of 48%.
